Compounds with a hit are over-represented: about 3.1% of the library has one in this group of screens.
MPTP block = mitochondrial permeability transition pore inhibitors, primary screen, biochemical, isolated mouse mitochondria, absorbance; inhibition, % at 10 µM; 1.4% of 360,000 active; Ca2+ swelling absorbance, 30 min; AID 602449, 2012;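 active means inhibition of 50% or more, scaled per plate between neutral and stimulator controls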
aDG glyco act = activators of alpha-DG glycosylation, primary screen, uHTS, Pro5-aDG cells, AlphaScreen; alpha-DG glycosylation AlphaScreen (IIH6); 0% Pro5, 100% B10-LARGE cell signal; activation, % at 10 µM; 0.22% of 360,000 active;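 active means activation of at least 8% versus controls, or a plate z-score of at least 8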;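 further: Pro5 are CHO cells carrying HIG-tagged alpha-DG that lacks glycosylation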
Lipid droplet = inhibitors of hepatocyte lipid droplet formation, primary screen, imaging, high-throughput imaging, BODIPY stain; AML12 mouse hepatocytes, oleate lipid droplets; inhibition, % at 6.5 µM; 0.4% of 240,000 active;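 active means lipid droplet intensity inhibited by at least 50%, with more than 500 cells counted; inconclusive means wells with under 300 cells, treated as cytotoxic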
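System: AML12 hepatocytes (mouse). Probe or stimulus: oleic acid at 100 µM to induce lipid droplet formation. Times: overnight treatment with compound plus oleate. Detection: Image-based BODIPY and DAPI two-channel analysis. Evaluation: percent inhibition of filter-corrected integrated lipid droplet intensity per well.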
V-ATPase pH = regulators of yeast V-ATPase proton pumping, primary screen, pHLuorin cytosolic pH fluorescence; S. cerevisiae; response, % at 10 µM; 0.37% of 350,000 active; in the data active means response mostly above about 7.3%, no sharp cut-off; inactive means mostly below about 5.4%; further: actives read high
ADAM10 inh = human ADAM10 inhibitors, primary screen, biochemical, QFRET, HTS; 0.62% of 370,000 active; AID 720582, 2013; inhibition, % at 7 µM; recombinant ADAM10, EDANS/DABCYL FRET peptide cleavage, 3 h;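 active means inhibition above a per-campaign cutoff equal to the mean of compounds falling between control-based bounds plus 3 SD, cut at about 20% in these data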
Target sequence (O14672 214-748 limits assumed): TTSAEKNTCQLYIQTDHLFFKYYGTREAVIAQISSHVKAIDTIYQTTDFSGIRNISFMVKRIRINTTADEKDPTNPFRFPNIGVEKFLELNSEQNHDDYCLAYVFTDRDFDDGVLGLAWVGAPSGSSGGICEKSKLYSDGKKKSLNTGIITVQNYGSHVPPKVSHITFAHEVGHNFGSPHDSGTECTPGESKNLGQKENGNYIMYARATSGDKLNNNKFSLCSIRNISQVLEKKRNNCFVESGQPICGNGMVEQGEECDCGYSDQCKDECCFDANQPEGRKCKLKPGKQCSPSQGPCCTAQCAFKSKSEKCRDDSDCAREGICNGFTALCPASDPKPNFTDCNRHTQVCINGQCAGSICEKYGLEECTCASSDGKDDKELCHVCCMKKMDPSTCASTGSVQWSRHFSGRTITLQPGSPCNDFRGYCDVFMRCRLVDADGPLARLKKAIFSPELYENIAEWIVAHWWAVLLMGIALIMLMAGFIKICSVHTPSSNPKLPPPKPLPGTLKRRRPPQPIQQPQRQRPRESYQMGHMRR
ADAM17 inh = ADAM17 inhibitors, primary screen, biochemical, QFRET; inhibition, % at 6.95 µM; recombinant ADAM17, EDANS/DABCYL FRET peptide cleavage; 0.83% of 370,000 active;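 active means inhibition above the mean of compounds lying between control limits plus 3 SD, set per campaign, cut at about 8.5% in these data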
Large screens that a line does not name were inactive.

CC1=C(C(=O)OCCc2ccccc2)C(c2ccsc2)NC(=O)N1C (stereo unspecified)	V-ATPase pH 23
CCO[C@@H]1OC(C(=O)Nc2ccccc2)=C[C@H](c2ccc(C(F)(F)F)cc2)[C@H]1CCCO	none
CC(C)NC(=O)[C@H](CSCc1ccccc1)N1Cc2ccccc2C1=O	none
COc1cc2ncnc(NCc3cccc(Cl)c3)c2cc1OC	Lipid droplet 51
Cc1ccc(OCc2ccc(C(=O)N3CCOCC3)cc2)cc1C	none
CN1C(=O)c2cc(NC(=O)c3ccccc3)ccc2OC[C@H]2O[C@@H](CC(=O)NCC3CC3)CC[C@@H]21	none (no result: MPTP block, aDG glyco act, Lipid droplet, V-ATPase pH)
FC(F)(F)c1cc(CCN2CCNC[C@@H]2c2ccccc2)cc(C(F)(F)F)c1	none (no result: Lipid droplet)
Cc1cccc(NC(=O)CNC(=O)c2cc(C3CC3)nn2-c2ccccc2)c1C	V-ATPase pH 24 (no result: Lipid droplet)
Cc1cccc(-n2nc3c(c2NC(=O)c2ccco2)CSC3)c1C	ADAM17 inh 9.1
O=C(N=C1N=C2C=CC(Br)=CN2Cc2ccccc21)c1ccc([N+](=O)[O-])cc1[N+](=O)[O-]	ADAM17 inh 9.1
Cc1cc(C)nc(SCC(=O)Nc2ccc(S(=O)(=O)Nc3nccs3)cc2)n1	none
CN1CCc2c(sc(NC(=O)c3ccc4ccccc4c3)c2C(N)=O)C1	aDG glyco act 18.7 (no result: ADAM10 inh, ADAM17 inh)
O=S(=O)(NC1=NCCCCC1)c1ccc(F)cc1F	none (no result: Lipid droplet)
CN(C)c1cccc(/C=C2\CC3(OC(=O)c4ccc(F)cc4)CCCN2C3)c1 (stereo unspecified)	none (no result: MPTP block, aDG glyco act, Lipid droplet, V-ATPase pH)
CCCCCCCCCCCCN1[C@@H](CC(=O)O)c2cc(C(F)(F)F)ccc2S1(=O)=O	ADAM10 inh 22 (no result: Lipid droplet)
O=C(CSc1nc2ccc([N+](=O)[O-])cc2[nH]1)NC1CCCCC1	none (no result: Lipid droplet)
COc1ccc(CC(=O)Oc2ccc(C(C)C)cc2)cc1S(=O)(=O)N1CCOCC1	V-ATPase pH 25 (no result: Lipid droplet)
O=C(Nc1ccc(Cc2ccc(NC(=O)Nc3cccnc3)cc2)cc1)Nc1cccnc1	none (no result: Lipid droplet)
O=C(Nc1ccc(F)cc1)OCCN1CCCC12CCC(c1ccccc1)CC2 (stereo unspecified)	none (no result: MPTP block, aDG glyco act, Lipid droplet, V-ATPase pH)
O=C(N1CCC(C(O)(c2ccccc2)c2ccccc2)CC1)n1ncc(C(O)(c2ccccc2)c2ccccc2)n1	none (no result: MPTP block, aDG glyco act, Lipid droplet, V-ATPase pH)
COCCCNC(=O)CSc1nnc(-c2cccnc2)n1C1CCCCC1	none (no result: MPTP block, aDG glyco act, Lipid droplet, V-ATPase pH)
CCC(CC)C(=O)Nc1cccc(C(=O)Nc2nnc(C)s2)c1	V-ATPase pH 211
Cc1cc(NC(=O)COC(=O)C2CC(=O)N(c3ccc(Cl)cc3)C2)no1 (stereo unspecified)	V-ATPase pH 16
COc1ccc(C(=O)c2ccc3oc(-c4ccc(OC)cc4)c(-c4ccc(O)cc4)c3c2)cc1	ADAM17 inh 8.6 (no result: Lipid droplet)
CC(C)c1ccc(/C=C(\c2nc3ccccc3[nH]2)S(=O)(=O)c2ccccc2)cc1	Lipid droplet 54.4
Cn1nnc(NC(=O)c2ccc3ccccc3c2)n1	none (no result: V-ATPase pH)
CCCNC(=O)N1[C@@H](CO)[C@H](c2ccc(C3=CCCC3)cc2)[C@@H]1CN(CC)S(=O)(=O)c1ccccc1[N+](=O)[O-]	none (no result: MPTP block, aDG glyco act, Lipid droplet, V-ATPase pH)
CCN(CC)S(=O)(=O)c1ccc2c(c1)nc(CCC(=O)Nc1cccc(C(F)(F)F)c1)n2CC	ADAM17 inh 10 (no result: Lipid droplet)
CCOC(=O)c1c(NC(=O)CSc2nnc(-c3ccco3)o2)sc(C(C)=O)c1C	none
O=S(=O)(Nc1ccc(N=Nc2ccc(O)c3ccccc23)cc1)c1ccccc1	ADAM17 inh 14
C#CCCCN([C@@H](CC(C)C)C(=O)OC)S(=O)(=O)c1ccccc1Br	ADAM17 inh 8.6 (no result: MPTP block, aDG glyco act, Lipid droplet, V-ATPase pH)
COc1cc(/C=C/c2ccc3cccc(O)c3n2)cc(Cl)c1OC	aDG glyco act 2.5
S=C(Nc1ccc(Cl)c(Cl)c1)NC1CCN(Cc2ccccc2)CC1	ADAM10 inh 19.8
Cc1cc(O)c(NC(=O)c2ccc(Br)o2)cc1C	V-ATPase pH 14.2
COc1ccc(-c2nc3c(c4nnc(SC(C)C(=O)Nc5ccccc5)n24)COC(C)(C)C3)cc1 (stereo unspecified)	Lipid droplet 66
CCOc1ccc(CCNC(=O)CSc2nn(-c3ccc(C)c(Cl)c3)c(=S)s2)cc1OCC	Lipid droplet 69.7
CCCCn1c(CN2CCN(C(=O)c3ccco3)CC2)nc2c1c(=O)n(C)c(=O)n2C	aDG glyco act 7.9
O=C(COC(=O)CNC(=O)c1ccc(Cl)cc1)Nc1ccc(Cl)cn1	V-ATPase pH 13 (no result: Lipid droplet)
Cc1ccc(CNc2ccc(N3CCOCC3)cc2)cc1	V-ATPase pH 11 (no result: Lipid droplet)
CC(C)n1nnnc1C1c2ccccc2OCC(=O)N1Cc1cccc(C(F)(F)F)c1 (stereo unspecified)	none (no result: MPTP block, aDG glyco act, Lipid droplet, V-ATPase pH)
O=C(Nc1ccc(Cl)cc1Cl)c1cccc(N2C(=O)C=CC2=O)c1	V-ATPase pH 78 (no result: Lipid droplet)
CCOC(=O)c1cnn(-c2c(Cc3ccccc3)c(C)nc3c(-c4ccccc4)c(C)nn23)c1N	ADAM17 inh 10.0
C#C[C@]1(O)CC[C@H]2[C@@H]3CCC4=CC(=O)CC[C@@H]4[C@H]3CC[C@@]21C	V-ATPase pH 24.7 (no result: Lipid droplet)
CC(C)(C)c1cc(C(=O)N2CCc3ccccc32)ccn1	V-ATPase pH 17 (no result: Lipid droplet)
CCCCNC1c2ccccc2C(=O)N1Cc1ccccc1 (stereo unspecified)	V-ATPase pH 17
O=C(OCCCN1CCC2(CCC(c3ccccc3)CC2)C1=O)c1ccccc1 (stereo unspecified)	none (no result: MPTP block, aDG glyco act, Lipid droplet, V-ATPase pH)
C[C@]12CC[C@@H]3c4ccc(O)cc4CC[C@H]3[C@@H]1CCC2=O	V-ATPase pH 93
O=C(Nc1ccc(S(=O)(=O)NC2=NCCCCC2)cc1)c1ccc([N+](=O)[O-])s1	aDG glyco act 8.4 (no result: Lipid droplet)
COC(=O)C1CN(Cc2cn(Cc3ccc(C)cc3)nn2)CCS(=O)(=O)N1Cc1ccccc1 (stereo unspecified)	none (no result: MPTP block, aDG glyco act, Lipid droplet, V-ATPase pH)
C[C@H]1[C@H](N(Cc2cccs2)Cc2cccs2)CC[C@@]23CCCN2C(=O)CCC[C@@H]13	none (no result: MPTP block, aDG glyco act, Lipid droplet, V-ATPase pH)
COC(=O)[C@]12C[C@H](CC(=O)NCc3cccs3)C(=O)N(Cc3cccc4ccccc34)C1=C[C@H](COCc1ccccc1)O[C@@H]2C	none (no result: MPTP block, aDG glyco act, Lipid droplet, V-ATPase pH)
CC1(C)Cc2ccccc2C2=NNC(=O)C2=N1	aDG glyco act 9.0
CC(=O)c1ccc(N=Nc2ccc(N(C)C)cc2)cc1	none
CC(=O)CC[C@@H]1CC[C@]2(CCCN(C(=O)c3ccco3)C2)O1	none (no result: MPTP block, aDG glyco act, Lipid droplet, V-ATPase pH)
O=C(O)c1ccccc1NS(=O)(=O)c1cccc(C(F)(F)F)c1	V-ATPase pH 17.9
O=C(Nc1nc(-c2cccc3ccccc23)cs1)c1ccc2c(c1)S(=O)(=O)c1ccccc1C2=O	V-ATPase pH 20.7
CC(C)c1ccc(CNc2ccc(N3CCOCC3)cc2)cc1	none
Cc1ccccc1Cn1cc(COC(=O)N2CCOCC2)nn1	none (no result: MPTP block, aDG glyco act, Lipid droplet, V-ATPase pH)
COc1ccccc1N(CC(=O)Nc1cccc(C(F)(F)F)c1)S(C)(=O)=O	none

Screens as filed in PubChem BioAssay.
